# According to ChEMBL document CHEMBL4513216, “Probing the Open Global Health Chemical Diversity Library for Multistage-Active Starting Points for Next-Generation Antimalarials” (ACS Infect Dis, 2020):
# Assay: Toxicity liver stage against HepG2, at 10uM
# Type: cell-based
# Set-up: test concentration 10 uM, cell line HepG2-A16-CD81EGFP
# Details: human, HepG2-A16-CD81EGFP cells; read-out: INHIBITION
# Procedure, shortened: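 Uninfected HepG2-A16-CD81EGFP cells, 3 × 10^3 per well, 1536-well, plated on prespotted compound at 10 μM final, parasite-free screening media added to match infected plates; puromycin 10 μM positive, DMSO 0.5% negative; run in parallel with 48 h PbLuc assay at 37 °C, 5% CO2; viability by CellTiter-Glo luminescence, normalized to controls.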
row,SMILES,cytotoxicity at 10 µM [%]
1,CC(=O)c1cccc(OCC(=O)NS(=O)(=O)c2ccc(Br)s2)c1,-19.4
2,Cn1cc(C(=O)N2CCCC(n3cccn3)C2)c2ccccc21 (stereo not given),5.2
3,Nc1nccnc1C(=O)N(Cc1ccccc1O)CC1CCCO1 (stereo not given),-4.45
4,CCc1ncc2c(n1)CN(CC(=O)Nc1nncs1)CC2,1.74
5,Cn1ccc(C(=O)N2CCCC(Cc3cnc4ccccc4c3)C2)n1 (stereo not given),-6.19
6,Cc1cc(NC(=O)C(C)N2CCN(c3nc(C)ns3)CC2)on1 (stereo not given),-9.48
7,O=C(c1csc(Br)c1)N1CCCC(n2ccnc2)C1 (stereo not given),3.51
8,Cc1nn(C)c(N(C)C)c1CNCc1cccnc1N1CCOCC1,-141
9,Cc1ccc2c(c1)C(NCc1nnc3n1CCCCC3)CCCO2 (stereo not given),-3.39
10,CC(NC1CCN(CCc2ccncc2)CC1)c1cnn(C(C)C)c1 (stereo not given),-4.97
11,CCS(=O)(=O)N1CCc2c(cnc(-c3cccnc3)c2C(=O)O)C1,2.66
12,COc1ccccc1CN(Cc1cccc(C)c1)C(=O)[C@@H](N)CC(=O)O,-47.7
13,O=C1CC(c2ccc(C(=O)O)cc2)c2ncn(-c3ccccc3Cl)c2N1 (stereo not given),2.03
14,CC(C)(C)c1ncc(C(=O)NCCSc2ccccn2)c(O)n1,-0.494
15,Cc1n[nH]c(C)c1C1COCCN1C(=O)c1ccc2c(c1)CCO2 (stereo not given),-4.01
16,Cc1[nH]ccc1C(=O)N1CCC2(CC1)c1nc[nH]c1CCN2S(C)(=O)=O,6.63
17,CCCc1n[nH]c(C2CN(CC(=O)N(C)Cc3ccco3)CCO2)n1 (stereo not given),-4.84
18,Cc1cc(C)n(CC2CN(CC(=O)NC(C3CC3)C3CC3)CCO2)n1 (stereo not given),-0.544
19,CCN1CCN(C(=O)c2ccn(C)c(=O)c2)CC1,8.66
20,COC(=O)c1cccc(CNC(=O)CC(F)(F)F)c1,17.4
21,CN(C)c1ccc(NC(=O)CN2CCS(=O)(=O)CC2)cn1,6.56
22,CSc1ccc(NCC(=O)NC(=O)NCC(F)(F)F)cc1F,-7.91

row,SMILES,cytotoxicity at 10 µM [%]
1,CCc1cc(CNC(=O)NCc2ccc(N3CCCCC3)cc2)on1,1.27
2,COc1ccc(F)cc1C(=O)N1CCC2(CCC(=O)N(C(C)C)C2)CC1,-4.75
3,CN1CCOC(C(=O)Nc2nc(-c3ccc4c(c3)CCC4)n[nH]2)C1 (stereo not given),-7.53
4,CN(C)CCN(Cc1ccc(Cl)cc1)C(=O)c1cc[nH]n1,5.65
5,CN1C(=O)c2cccc(NC(=O)c3ccc4c(c3)OCCO4)c2C1=O,4.02
6,CC1=Nc2c(c(=O)[nH]n2C2CCCC2)C(c2ccc(C(=O)O)cc2)S1 (stereo not given),-10.4
7,CCCc1nc(C)c(CN2CC3(CCOC3)CCC2=O)s1 (stereo not given),-10.5
8,CCS(=O)(=O)NCCNC(=O)c1cnc(-c2ccccc2)nc1,13.8
9,CCCN1C(=O)c2ccccc2C1OC (stereo not given),-10.1
10,Cc1ccc(NC(=O)NC(C)Cn2cccn2)cc1 (stereo not given),-0.577
11,CN1CCCN(C(=O)c2cccc(S(=O)(=O)NCC3(C)COC3)c2)CC1,-6.63
12,Cn1cc(C(=O)Nc2ccc(CC(=O)NC3CC3)cc2)nn1,-7.42
13,Cc1c(C(=O)N2CC(Cc3nccc4ccn(C)c34)C2)cnn1C,-26.3
14,CC(C(=O)Nc1cnn(CC(N)=O)c1)c1ccc(Cl)s1 (stereo not given),10.9
15,CCCN(CC)C(=O)c1cc2c(c3ccccc3n2C)n1C(=O)N(C)C,-4.89
16,COCCC(=O)NCc1ccc(-c2ncncc2C(=O)N(C)C)cc1,4.45
17,O=C(Cn1ccc2ccc(Br)cc21)NC[C@@H]1CCCN2CCCC[C@H]12,14.7
18,Cc1nnc(CN2CCCC(c3noc(C4CC4)n3)C2)o1 (stereo not given),-16
19,CC(C)n1cnnc1CN(C)Cc1ccoc1,3.15
20,Cc1cccc(-n2cc(C(=O)N3CCCC(n4ccnc4)C3)nn2)c1 (stereo not given),5.39
21,O=C1CCCCN1CSc1nnnn1-c1ccc(Cl)cc1,-48.4
22,Cc1oc(C)c(C(=O)N2CCN(Cc3cscn3)CC2)c1C,-10.6

row,SMILES,cytotoxicity at 10 µM [%]
1,Cc1n[nH]cc1CNCc1ccnc(OCC(F)(F)F)c1,5.33
2,Cc1cc(C)n(C2CN(Cc3noc(-c4ccccc4)n3)C2)n1,-12.8
3,N#Cc1ccc(N2CCC(OCCc3ccccc3)CC2)nc1,-9.67
4,CS(=O)(=O)CC(=O)NCC1OCCc2cn(CC3CC3)nc21 (stereo not given),3.45
5,Cc1nc2sccn2c1C(=O)N1CCc2[nH]cnc2C1,-6.11
6,CC(CN1CCOCC1)NC(=O)N1CCCC1 (stereo not given),0.651
7,CSCc1ccc(N2CCN(c3ccc(Cl)cn3)CC2)nc1,-9.64
8,O[C@@H]1CCN(CC2CCOC2)[C@H]1Cc1ccccc1 (stereo not given in full),-7.98
9,O=C(c1ccco1)N1C[C@@H]2OCCN(c3ncccn3)[C@@H]2C1,6.4
10,COc1cc2c(cc1CNC(Cc1cccs1)c1nccs1)OCO2 (stereo not given),-1.88
11,N#Cc1c(F)cccc1N1CCCC(C(=O)Nc2nncs2)C1 (stereo not given),4.48
12,CCCc1nc(CN2CCCC2Cn2cncn2)cs1 (stereo not given),-9.39
13,O=C1CCC(C(=O)N2CCOC(Cc3cccc4ccccc34)C2)=NN1 (stereo not given),-3.86
14,CCn1nnc2c1C(COC)CN(Cc1ccsc1)C2 (stereo not given),2.3
15,Cc1noc(Cl)c1CCC(=O)N1CCN(c2ccccc2)CC1,-1.37
16,Cc1noc(CNc2ccccc2C(=O)N2CCCC(O)C2)n1 (stereo not given),-3.13
17,Cc1csc(CN2C[C@@H]3COC[C@]3(COCC(=O)N(C)C)C2)n1,0.851
18,Cn1ccnc1CNC(=O)N(CCCO)C1CCCc2ccccc21 (stereo not given),-6.19
19,Cc1noc(CN(C)Cc2ccc3c(c2)OCO3)n1,-13.2
20,O=C(O)c1ccc(CN2CCCC(Cc3ccn[nH]3)C2)cc1 (stereo not given),-6.08
21,Cc1cccc(C(C(=O)N2CC(c3cccnc3)C2)N(C)C)c1 (stereo not given),-4.8
22,CC(C)N1CCC2(CCCNC2)C1=O (stereo not given),0.906

row,SMILES,cytotoxicity at 10 µM [%]
1,Cc1ccccc1N1CC2(CCN(S(=O)(=O)c3ccccc3)C2)CC1=O (stereo not given),6.24
2,CCc1ccc(C(=O)Nc2ccc(CC3CC(=O)NC3=O)cc2)s1 (stereo not given),-0.95
3,Cc1ccc(N2CCCN(C(=O)CCc3nccs3)CC2)nn1,-7.91
4,c1cc(CN2C[C@@H]3OCCN(CC4CCCO4)[C@@H]3C2)co1 (stereo not given in full),4.8
5,CC1CCCN(Cc2ccnc(-c3cccnc3)n2)C1 (stereo not given),-6.57
6,CC(NC(=O)NCCC(=O)OC(C)(C)C)c1nncn1C (stereo not given),2.49
7,CNC(=O)[C@H]1C[C@H]2CN(Cc3cccc(C)c3)C[C@@H]1O2,8.97
8,Cc1noc(C)c1CN1C[C@H](OCC(=O)N(C)C)[C@H]2OCCC[C@H]21,8.34
9,O=C(NCC1CC1)[C@@H]1C[C@@H]2OCCN[C@@H]2C1,-131
10,Cc1cnn(CC2CCCN2CC(=O)N(C)Cc2ccsc2)c1 (stereo not given),3.82
11,Cc1cc(C)c(CNC(=O)C(C)Oc2ccccc2C#N)c(=O)[nH]1 (stereo not given),4.59
12,CC(=O)NCC(=O)N1C[C@H](OCc2cccnc2)[C@H]2COC[C@H]21,-7.12
13,O=C(NCCc1c[nH]cn1)c1ccccc1C1CCNC1 (stereo not given),12.8
14,O=C(NCC1CC1)C1CSCN1S(=O)(=O)c1ccccc1 (stereo not given),-4.43
15,c1ccc(N2CCCC3(CCN(Cc4ccsc4)C3)C2)nc1 (stereo not given),-14
16,Fc1ccc(OCCNC2CCN(Cc3ccccn3)CC2)c(F)c1,-3.26
17,COc1ccc(CNC(Cc2cccs2)c2nc(C)c(C)s2)cc1OC (stereo not given),-3.32
18,c1cnc(NCc2ncn3c2CN(Cc2cccnc2)CCC3)nc1,-8.81
19,CCc1nnc(Nc2cccc(C3CCN(C(C)=O)CC3)n2)s1,0.579
20,CC(=O)N1CCCc2ccc(S(=O)(=O)N3CCCCC3C)cc21 (stereo not given),-15.1
21,Cc1ccccc1CC1(CO)CCCN(c2ncccc2C#N)C1 (stereo not given),-1.16
22,CNS(=O)(=O)CC(=O)N(Cc1c(F)cccc1Cl)C1CC1,4.71

row,SMILES,cytotoxicity at 10 µM [%]
1,CCc1nnc2n1CCN(CC(=O)N(CC)C1=CCCCC1)C2,-0.0192
2,Cc1cccc(CN2C[C@@H]3OCCN(S(=O)(=O)N(C)C)[C@@H]3C2)n1,11.2
3,CCCSCC(=O)N1CCC2(CC1)CC(c1ccccc1)CN(C)C2 (stereo not given),-7.29
4,O=C(N[C@H]1CN[C@H]2CCCO[C@H]21)c1cscn1,-13.7
5,Cc1ccc(NC(=O)N2CCOC(C)C2)cc1Cl (stereo not given),-6.78
6,CC(C)CN1CC(c2nc(CCc3ccccc3)n[nH]2)CC1=O (stereo not given),6.08
7,CCOC1CCCN(C(=O)c2[nH]nc(C3CC3)c2Br)C1 (stereo not given),-5.4
8,Cc1ccsc1C(=O)N1CC(C(=O)N2CCOCC2)C2(CCOCC2)C1 (stereo not given),1.47
9,CC(=O)N(Cc1ncc(C)o1)C1CCN(Cc2cccc(C#N)c2)C1 (stereo not given),1.63
10,COc1cnc(CN2CC(=O)N(c3ccc(C)cc3)CC2C)cc1O (stereo not given),4.01
11,COc1ccc2c(c1)CCCN2C(=O)c1cccc(N(C)C)c1,62.8
12,c1cnn(CC2CCCCN2c2ncnc3sccc23)c1 (stereo not given),9.48
13,CC(O)c1cccc(N2CCC3(CCC(=O)N(C4CCCC4)C3)CC2)n1 (stereo not given),-3.56
14,CC(C)c1nnc(NC(=O)CN2C(=O)c3ccccc3NC2C(C)C)s1 (stereo not given),-10.2
15,CCOCCN1CCO[C@H]2[C@H](OCc3ccccn3)CC[C@@H]21,-113
16,CN1CCCN(Cc2nc(Cc3ccccc3)n[nH]2)CC1,-7.47
17,Cc1cnn(CCNCc2nnc(-c3ccccc3)o2)c1,-10.4
18,Cn1cc(S(=O)(=O)Nc2c(F)cccc2N2CCCC2)cn1,-4.24
19,CCS(=O)(=O)N1CCC2(CN(c3cccc(C)n3)C2)C1,3.5
20,O=C(NC1CCN(c2ccc(-c3ccccc3F)nn2)C1)C1CCC1 (stereo not given),26
21,Cc1ccc(CN2CCC3(CC2)C(=O)Nc2ccccc23)s1,2.88
22,CCC[C@H]1CN(Cc2cscn2)C[C@@H]1NC(=O)C1(COC)CCC1,-5.69
